{"source": "PubChem BioAssay AID493079", "about": "(The Scripps Research Institute Molecular Screening Center, 2011)", "note": "pIC50: −log10 of the molar value. The source made the active and inactive calls.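 How the source made its calls: active means IC50 of 10 µM or lower for blocking Epstein-Barr viral protein EBNA-1 from binding DNA; inactive means IC50 above 10 µM.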"}
{"molecular_target": "EBNA-1 DNA-binding domain (Epstein-Barr virus)", "test": "blockers of EBV EBNA-1 DNA binding, IC50 – biochemical, fluorescence polarization, dose response, assay provider data, late-stage follow-up (AID 493079)", "details": "recombinant EBNA1 DBD, Cy5-DNA fluorescence polarization", "procedure,_shortened": "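assay system = EBNA-1 DBD (aa 448-610), E. coli-expressed | probe or stimulus = Cy5 hairpin DNA probe, 36 bp | dosing = dose-response series of powder compound samples | technique = Cy5 fluorescence polarization | measure = IC50 from lowered polarization, reflecting more unbound DNA probe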"}
{"smiles": "Cc1cc(C(=O)CSc2nnnn2C2CC2)c(C)n1CC1CCCO1", "note": "(stereo not given)", "IC50": "inactive"}
{"smiles": "Cc1ccc(C(=O)Nc2nc3cc(F)ccc3s2)cc1C", "IC50": "> 148 µM (inactive)"}
{"smiles": "O=C(CSc1nnnn1-c1ccccc1)c1ccn(CC2CCCO2)c1", "note": "(stereo not given)", "IC50": "> 148 µM (inactive)"}
{"smiles": "Cc1ccc(-n2nnnc2SCC(=O)c2cc(C)n(CC3CCCO3)c2C)cc1", "note": "(stereo not given)", "pIC50": 5.26}
{"smiles": "Cc1cc(C(=O)CSc2nnnn2-c2cccc(F)c2)c(C)n1CC1CCCO1", "note": "(stereo not given)", "IC50": "> 148 µM (inactive)"}
{"smiles": "COc1ccc(C(=O)Nc2nc3ccc(S(C)(=O)=O)cc3s2)cc1", "IC50": "inactive"}
{"smiles": "CCn1c(C)cc(C(=O)CSc2nnnn2-c2ccccc2)c1C", "IC50": "> 148 µM (inactive)"}
{"smiles": "CS(=O)(=O)c1ccc2nc(NC(=O)c3ccccc3Cl)sc2c1", "IC50": "> 148 µM (inactive)"}
{"smiles": "Cc1ccc(C(=O)Nc2nc3ccc(Br)cc3s2)cc1C", "IC50": "> 148 µM (inactive)"}
{"smiles": "COc1ccc2nc(NC(=O)c3ccc(C)c(C)c3)sc2c1", "IC50": "> 148 µM (inactive)"}
{"smiles": "COc1ccccc1C(=O)Nc1nc2ccc(S(C)(=O)=O)cc2s1", "IC50": "> 148 µM (inactive)"}
{"smiles": "CS(=O)(=O)c1ccc2nc(NC(=O)c3cccc(F)c3)sc2c1", "IC50": "> 148 µM (inactive)"}
{"smiles": "Cc1cc(C(=O)CSc2nnnn2C)c(C)n1CC1CCCO1", "note": "(stereo not given)", "IC50": "> 148 µM (inactive)"}
{"smiles": "CS(=O)(=O)c1ccc2nc(NC(=O)c3ccccc3F)sc2c1", "IC50": "> 148 µM (inactive)"}
{"smiles": "CS(=O)(=O)c1ccc2nc(NC(=O)c3ccc(Cl)cc3)sc2c1", "IC50": "inactive"}
{"smiles": "Cc1cc(C(=O)CSc2nnnn2-c2ccccc2)c(C)n1C", "IC50": "inactive"}
{"smiles": "COc1cccc(C(=O)Nc2nc3ccc(S(C)(=O)=O)cc3s2)c1", "IC50": "inactive"}
{"smiles": "Cc1cccc(C(=O)Nc2nc3ccc(S(C)(=O)=O)cc3s2)c1", "IC50": "inactive"}
{"smiles": "Cc1ccccc1-n1nnnc1SCC(=O)c1cc(C)n(CC2CCCO2)c1C", "note": "(stereo not given)", "IC50": "> 148 µM (inactive)"}
{"smiles": "Cc1ccccc1C(=O)Nc1nc2ccc(S(C)(=O)=O)cc2s1", "IC50": "> 148 µM (inactive)"}
{"smiles": "COCCn1c(C)cc(C(=O)CSc2nnnn2-c2ccccc2)c1C", "IC50": "> 148 µM (inactive)"}
{"smiles": "Cc1ccc(C(=O)Nc2nc3cc(Br)ccc3s2)cc1C", "IC50": "> 148 µM (inactive)"}
{"smiles": "Cc1cc(C(=O)CSc2nnnn2-c2ccccc2)c(C)n1Cc1cccs1", "IC50": "> 148 µM (inactive)"}
{"smiles": "Cc1ccc(C(=O)Nc2nc3ccc(S(C)(=O)=O)cc3s2)cc1", "IC50": "> 148 µM (inactive)"}
{"smiles": "Cc1cccc(-n2nnnc2SCC(=O)c2cc(C)n(CC3CCCO3)c2C)c1", "note": "(stereo not given)", "IC50": "> 148 µM (inactive)"}
{"smiles": "COc1cccc2sc(NC(=O)c3ccc(C)c(C)c3)nc12", "IC50": "> 148 µM (inactive)"}
{"smiles": "COc1ccc2sc(NC(=O)c3ccc(C)c(C)c3)nc2c1", "IC50": "> 148 µM (inactive)"}
{"smiles": "CS(=O)(=O)c1ccc2nc(NC(=O)c3cccc(Cl)c3)sc2c1", "IC50": "> 148 µM (inactive)"}
{"smiles": "COc1ccc(-n2nnnc2SCC(=O)c2cc(C)n(CC3CCCO3)c2C)cc1", "note": "(stereo not given)", "IC50": "inactive"}
{"smiles": "Cc1cc(C(=O)CSc2nnnn2-c2ccc(Cl)cc2)c(C)n1CC1CCCO1", "note": "(stereo not given)", "IC50": "> 148 µM (inactive)"}
